# High-throughput results as filed in PubChem.
# HKDC1 inhibitor = blocks human hexokinase HKDC1 activity; recombinant HKDC1, G6PDH/diaphorase resazurin coupled fluorescence; Q2TB90; hit rate 0.16% among 340,000; inhibition, % at 20 µM; AID 493160;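 active = inhibition above about 35% when tested at 20 µM, limit read from the data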;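 also: plate controls were DMSO wells with enzyme for no effect and DMSO wells lacking enzyme for full effect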
# Target sequence (Q2TB90 whole entry, looked up): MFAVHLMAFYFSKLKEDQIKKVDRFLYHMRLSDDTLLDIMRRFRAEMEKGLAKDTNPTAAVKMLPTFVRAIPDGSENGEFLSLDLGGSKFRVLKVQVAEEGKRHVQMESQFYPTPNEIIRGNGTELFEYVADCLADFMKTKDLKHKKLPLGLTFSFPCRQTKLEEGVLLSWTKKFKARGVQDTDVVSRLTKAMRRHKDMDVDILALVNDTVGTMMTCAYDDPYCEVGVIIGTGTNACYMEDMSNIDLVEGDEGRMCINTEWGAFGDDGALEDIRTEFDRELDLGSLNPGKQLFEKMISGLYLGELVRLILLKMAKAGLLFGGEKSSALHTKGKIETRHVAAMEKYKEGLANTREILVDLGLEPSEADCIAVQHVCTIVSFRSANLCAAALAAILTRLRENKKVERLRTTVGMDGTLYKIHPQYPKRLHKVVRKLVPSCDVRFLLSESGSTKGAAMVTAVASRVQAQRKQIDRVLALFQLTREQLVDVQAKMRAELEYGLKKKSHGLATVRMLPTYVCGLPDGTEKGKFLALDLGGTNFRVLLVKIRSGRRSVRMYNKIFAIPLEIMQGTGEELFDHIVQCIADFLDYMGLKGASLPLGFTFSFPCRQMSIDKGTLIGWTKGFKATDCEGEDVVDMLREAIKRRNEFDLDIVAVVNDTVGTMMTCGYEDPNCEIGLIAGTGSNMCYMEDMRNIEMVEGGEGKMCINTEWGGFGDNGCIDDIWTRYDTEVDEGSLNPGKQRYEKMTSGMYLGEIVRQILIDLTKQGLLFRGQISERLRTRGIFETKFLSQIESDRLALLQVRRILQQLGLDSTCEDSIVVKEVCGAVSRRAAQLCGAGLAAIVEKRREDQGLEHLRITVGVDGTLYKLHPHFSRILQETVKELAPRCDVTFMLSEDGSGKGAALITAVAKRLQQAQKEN
#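 Incubation: 90 min at room temperature in dark / Material: recombinant HKDC1 (HK5) hexokinase enzyme, produced in-house / Quantity: enzyme 5 µg/mL final / Compound: one dose of 20 µM, 1% DMSO / Reagent: glucose and ATP substrates / Buffer or medium: Tris pH 8.0 buffer with MgCl2, Tween-20, BSA, BME / Technique: resorufin fluorescence at 613 nm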
# SUMO HTRF inh = SUMOylation inhibition. HTRF SUMOylation assay, SAE1/SAE2 + UBC9, in vitro. inhibition, % at 35 µM. hit rate 0.36% among 290,000; in the data active = inhibition above about 50%, passing the limit was not always enough
# A3G deaminase = blocks human APOBEC3G single-stranded DNA deamination | Q9HC16 | recombinant A3G, ssDNA deamination FAM/TAMRA fluorescence | inhibition, % at 20 µM | hit rate 0.28% among 330,000;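 active = inhibition of at least 40% at 20 µM, with no more than 30% in the related APOBEC3A deaminase screen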;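 also: plate controls were DMSO wells with A3G for no effect and wells lacking A3G enzyme for full effect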
# PfGluPho inh = PfG6PD (Plasmodium falciparum) enzyme inhibition | inhibition, % at 20 µM | PfGluPho enzyme, NADPH resazurin-diaphorase fluorescence | hit rate 0.78% among 350,000;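 active = inhibition reaching at least a set limit at 20 µM in the primary screen, cut at about 59% in these data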;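 also: 0% = DMSO wells with substrate and 100% = DMSO wells lacking glucose-6-phosphate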
# A3A deaminase = human APOBEC3A DNA deaminase inhibition. P31941. recombinant A3A, FAM/TAMRA ssDNA deamination fluorescence. inhibition, % at 20 µM. hit rate 0.41% among 330,000. AID 493011;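 active = at least 40% inhibition at 20 µM here, with at most 30% in a related deaminase screen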;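 also: plate controls were A3A with DMSO for no effect and wells lacking A3A enzyme for full effect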
# PfM18AAP inh = PfM18AAP enzyme inhibition. recombinant PfM18AAP, H-Glu-NHMec fluorogenic cleavage. inhibition, % at 7.35 µM. AID 1822. hit rate 1.2% among 290,000;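 active = inhibition above the campaign mean inhibition over all tested compounds plus 3 SD, cut at about 28% in these data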;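 also: 0% = plate median of test compound wells and 100% = 2 mM ZnCl2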
# A3G conf = confirmation of human APOBEC3G DNA deaminase inhibitors; shares compounds with A3G deaminase; recombinant A3G ssDNA deaminase, UDG/FAM-TAMRA fluorescence; inhibition, % at 20 µM; hit rate 72% among 890; AID 493152;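 active = inhibition reaching a set limit in any replicate at 20 µM, the limit being 80% of the first screen's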
# UDG A3G counter = inhibits E. coli UDG, flagging false APOBEC3G inhibitors; shares compounds with A3G deaminase; UDG counterscreen, FAM/TAMRA oligo fluorescence; inhibition, % at 20 µM; 710 tested, under 10 active;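 active = compounds giving 40% or more inhibition at 20 µM in any one of the three replicates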;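 also: plate controls were DMSO wells with UDG and oligo for no effect and DMSO wells lacking both for full effect; inhibitors lower the FAM signal released by uracil excision and alkaline cleavage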
# The depositor's hits bear a star; x = no result given; + = active, no number. Only some compounds are listed: those with a hit (about 2.4% of all), similar ones and a draw of the others.
SMILES,HKDC1 inhibitor,SUMO HTRF inh,A3G deaminase,PfGluPho inh,A3A deaminase,PfM18AAP inh,A3G conf,UDG A3G counter
COc1cc(NC(=O)Nc2cccc([N+](=O)[O-])c2)cc(OC)c1,15.8,-3.4,-3.9,6.7,-1.0,0.5,x,x
COc1ccc(/C=N/n2c(-c3cc(C)[nH]n3)n[nH]c2=S)cc1OC,-6.8,13.1,42.6*,27.6,-1.2,-13.5,62.8*,0.1
O=C(N/N=C/c1ccco1)c1cccc(NC(=O)c2ccccc2Cl)c1,-3.9,-3.9,-6.8,-14.0,-2.3,1.6,x,x
CCNc1ccc(Br)cc(C(=O)/C=C/c2ccc(Cl)cc2)c1=O,12.4,18.7,13.4,58.2,20.4,12.1,x,x
Cn1c(C(=O)N[C@@H](Cc2ccccc2)C(=O)O)cc2cc(F)ccc21,3.0,4.5,42.6*,-20.7,-0.6,-10.6,-2.0,1.9
COCc1cc(C)nc(SCc2ccccc2)c1C#N,-2.7,-13.2,-4.6,4.4,-7.3,0.4,x,x
CCNC(=S)N/N=C1\C(=O)c2cccc3cccc1c23,-2.7,-25.1,-3.2,8.4,-2.8,4.1,x,x
O=C(CN(Cc1ccc(F)cc1)S(=O)(=O)c1ccccc1)N1CCCCC1,0.2,-9.7,81.1*,-1.7,-2.0,6.4,-21.6,-1.1
C=CCOc1ccccc1CNCCCN1CCOCC1,-6.9,-6.2,4.7,-13.2,-1.8,-7.0,x,x
COc1cccc(N2C(=O)C(CC(=O)Nc3ccc(F)cc3)N(C3CCCCC3)C2=O)c1 (stereo unspecified),-5.8,6.6,-2.2,4.0,-5.6,-15.0,x,x
Cc1cc(NC(=O)CSc2nnc(CNC(=O)c3ccccc3)o2)no1,1.8,12.9,8.9,-7.6,-0.7,9.5,x,x
Cc1ccc(NC(=O)c2cccc(OCc3c(C)noc3C)c2)cc1,-2.6,-8.0,1.1,-9.9,2.6,2.7,x,x
Cc1ccc(-c2csc(Nc3ccc(S(N)(=O)=O)cc3)n2)o1,-5.7,-3.1,52.2*,26.6,-8.8,-32.1,-45.5,-5.0
CCOC(=O)N1CCN(c2ccc(Cl)cc2)CC1,-4.5,-9.0,2.0,-12.2,0.8,5.1,x,x
O=C1NN=C(CSc2n[nH]c(=S)s2)CS1,8.4,3.3,67.5*,7.5,0.5,27.9,67.1*,1.9
COc1cccc(C2CC(=O)N3CN(c4ccccc4F)CSC3=C2C#N)c1 (stereo unspecified),7.0,13.8,57.2*,83.2*,-1.9,15.0,30.8*,-1.9
O=S(=O)(c1ccc(N2CCN(CCO)CC2)nc1)N1CCCCC1,-5.1,-10.2,41.6*,-0.5,4.4,2.4,-0.3,x
CCn1c(SCC(=O)Nc2ccc(OC)c(OC)c2)nnc1-c1ccco1,-2.6,4.3,43.2*,6.9,-3.6,1.6,-4.9,-4.2
COc1ccc(-n2sc3ccc(F)cc3c2=O)cc1,5.0,x,67.0*,112.2*,-4.2,x,81.0*,-1.7
Cc1ccc(Nc2nnns2)cc1,-8.2,20.0,40.8*,59.6*,2.3,3.5,27.2*,-3.5
COc1ccc2[nH]c(=O)c(CN(C(C)=O)c3ccc(C)c(C)c3)cc2c1,-5.6,9.3,-6.7,10.4,-5.2,1.6,x,x
COc1cc(C2CC(=O)N3CN(c4ccccc4C)CSC3=C2C#N)cc(OC)c1OC (stereo unspecified),x,41.5,48.8*,x,0.1,33.5*,33.3*,x
O=C1c2ccccc2C(=O)N1CCSc1n[nH]c(=S)s1,-3.4,13.3,53.7*,11.1,1.0,7.2,+,-3.5
CCOC(=O)N1CCC(Nc2nc3ccccc3n3cnnc23)CC1,-4.0,x,-5.8,15.0,-3.9,3.2,x,x
C=CCSc1nc(-c2ccc(OC)cc2)c(C#N)c(=O)n1CC=C,0.0,6.0,x,-4.9,x,1.1,x,x
SMILES,HKDC1 inhibitor,SUMO HTRF inh,A3G deaminase,PfGluPho inh,A3A deaminase,PfM18AAP inh,A3G conf,UDG A3G counter
[O-][n+]1cccc2cccc(O)c21,8.3,x,x,40.5,x,x,x,x
CCN(CC)S(=O)(=O)c1ccc2c(c1)nc(SCC(=O)N1CCOCC1)n2-c1ccccc1OC,6.5,20.9,43.8*,1.5,6.8,4.6,-0.3,x
O=C(NN1C(=O)C2CC=C(Cl)CC2C1=O)c1ccncc1 (stereo unspecified),14.3,10.1,40.1*,-11.6,29.4,-1.7,40.5*,-4.5
Cc1nc(Nc2ccc(S(N)(=O)=O)cc2)sc1-c1ccccc1,3.4,-2.0,-5.2,9.4,0.4,7.4,x,x
CCCn1c(SCC(=O)N2CCN(C(=O)c3ccco3)CC2)nc2ccccc2c1=O,-9.9,9.7,-4.6,1.6,-0.8,-5.7,x,x
COc1ccc(CC(=O)NCc2n[nH]c(=S)n2-c2ccc(F)cc2)cc1,-4.0,4.1,14.4,10.0,-4.3,22.7,x,x
Cc1ccc(S(=O)(=O)N2CCCCC2)cc1NC(=O)COC(=O)c1cccn1C,-2.3,x,-3.1,4.5,5.0,x,x,x
Cc1ccc2c(c1)C(c1ccc(F)cc1)N(C(=O)c1ccccc1Br)CC(=O)N2 (stereo unspecified),0.8,2.8,-0.5,-10.3,-2.1,-4.6,x,x
COc1ccc(N2C(=O)CS(=O)C(c3ccccc3)C2=O)cc1 (stereo unspecified),1.0,-1.4,54.3*,19.2,-3.8,-102.1,89.5*,-4.0
Cc1cc(=S)nc(-c2ccccn2)[nH]1,-6.3,-11.9,-2.5,12.4,-6.1,-13.2,x,x
COc1ccc(OC)c(C2CC(=O)N3CN(c4ccccc4F)CSC3=C2C#N)c1 (stereo unspecified),10.9,-5.0,66.7*,53.0,-0.7,28.3*,21.2,-3.0
CCCCCC(O)CCc1n[nH]c(=S)n1-c1ccccc1 (stereo unspecified),-3.1,15.1,41.2*,35.2,0.2,9.3,57.8*,-2.5
CC(C)OC(=O)CSc1nnc(-c2ccc(C(C)(C)C)cc2)n1N,-2.9,2.2,42.1*,48.7,3.5,26.4,28.5,x
O=C(/C=C/c1ccc([N+](=O)[O-])cc1)Nc1ncc([N+](=O)[O-])s1,4.7,0.8,x,-24.1,x,-9.4,x,x
O=S(=O)(O)c1cc(O)c2cc(Nc3ccccc3)ccc2c1,21.9,x,x,8.8,x,x,x,x
CSc1nc2c(c(=O)[nH]c(=O)n2C)n1Cc1ccc(Cl)cc1,-1.9,4.9,53.0*,64.8*,1.5,24.4,56.2*,-3.2
Cc1cccc(-c2n[nH]c(=S)n2Cc2ccccc2)c1,-0.5,-8.2,20.2,26.1,0.3,18.1,x,x
